Shown are actives, neighbours in structure and some others; about 3.7% of the full set was active somewhere.
hERG rescue: hERG rescue from dofetilide block, primary screen, cell-based, CHO-hERG, FluxOR thallium flux, dofetilide IC70; actives 0.51% (n = 310,000); Voltage-gated inwardly rectifying potassium channel KCNH2 (Homo sapiens), Q12809; dofetilide IC70 present; AID 1511, 2009; activation (rescue from dofetilide block), less the hit threshold, % at 10 µM;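 active = activation above the mean of controls blocked by dofetilide plus 5 SD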;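 also: thallium influx through hERG after potassium depolarization seen as dye fluorescence rise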
KCNQ1 pot: potentiators or activators of KCNQ1 channel, primary screen, cell-based, thallium flux, high-throughput; Potassium voltage-gated channel subfamily KQT member 1 (Homo sapiens), P51787; CHO-K1 KCNQ1, thallium flux FluxOR fluorescence; stronger effect = higher value; B-score at 10 µM; actives 0.35% (n = 310,000); AID 2648, 2010;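 active = fluorescence ratio B-score, a plate-corrected score, at least three library SD, with initial intensity B-score within 5 SD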
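Medium – assay buffer, equal DMSO in all wells · Material – CHO-K1 cell line with stable KCNQ1 potassium channel expression · Signal – kinetic FluxOR thallium fluorescence, 10-s 1-Hz baseline, 110-s post-stimulus read · Compound – single concentration per compound, DMSO matched to controls · Schedule – 37 °C overnight plating, 90-min dark dye load, 20-min compound pretreatment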
KCNQ1 block: inhibitors of human KCNQ1 channel, primary screen, cell-based, thallium flux, high-throughput; Potassium voltage-gated channel subfamily KQT member 1 (Homo sapiens), P51787; CHO-K1 KCNQ1, FluxOR thallium flux fluorescence; stronger effect = higher value; B-score at 10 µM; actives 1.3% (n = 310,000); AID 2642, 2010;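 active = compounds whose thallium flux B-score, printed positive for inhibition, exceeds three library SD while starting fluorescence stays within three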;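 also: channel opened by potassium depolarization with thallium stimulus after 20 min compound exposure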
KCNK9 block: KCNK9 potassium channel inhibitors, primary screen, HEK293 cells, thallium flux | FluxOR thallium flux fluorescence; stronger effect = lower value | B-score at 10 µM | actives 1.2% (n = 310,000);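 active = ratio B-score over 3 SD below the library mean, with starting fluorescence within 5 SD of its mean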;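 also: negative B-score means less thallium flux so channel inhibition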
Target sequence (Q9NPC2 whole entry, looked up): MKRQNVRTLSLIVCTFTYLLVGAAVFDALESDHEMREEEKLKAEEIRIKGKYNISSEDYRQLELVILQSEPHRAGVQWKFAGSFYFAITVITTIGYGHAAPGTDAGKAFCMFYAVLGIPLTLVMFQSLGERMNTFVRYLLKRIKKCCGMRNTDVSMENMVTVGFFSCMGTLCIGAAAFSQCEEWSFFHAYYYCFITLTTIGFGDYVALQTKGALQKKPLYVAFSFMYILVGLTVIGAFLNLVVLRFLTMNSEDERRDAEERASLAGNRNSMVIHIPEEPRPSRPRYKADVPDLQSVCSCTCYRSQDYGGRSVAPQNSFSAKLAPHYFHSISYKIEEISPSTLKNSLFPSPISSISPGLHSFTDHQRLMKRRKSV
KCNK3 inh: human KCNK3 channel inhibitors, primary screen, CHO cells, FluxOR thallium flux, B-score. actives 0.84% (n = 340,000). B-score at 10 µM. Potassium channel subfamily K member 3 (Homo sapiens), O14649. FluxOR fluorescence; stronger effect = lower value. AID 602410, 2012;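 active = B-score under library mean minus 4 SD, starting fluorescence ratio at most library mean plus 5 SD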;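 also: more negative B-score means stronger inhibition of thallium flux through KCNK3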
Kir21 block: inhibitors of mouse Kir2.1 inward-rectifier potassium channel. Inward rectifier potassium channel 2 (Mus musculus), P35561. HEK293-Kir2.1, FluxOR thallium flux fluorescence; stronger effect = lower value. B-score at 10 µM. actives 0.85% (n = 310,000). AID 1672, 2009;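 active = fluorescence ratio B-score at or below minus 3 SD of library scores, with starting-brightness B-score within 2 SD, cut at about -4.2 in these data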;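 also: channel flux triggered by added potassium and thallium sulfate stimulus; B-score of peak minus minimum fluorescence over baseline after thallium stimulus; more negative B-score means stronger Kir2.1 block with less thallium influx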
The depositor's hits bear a star; i = inactive; . = no result given.

SMILES	hERG rescue	KCNQ1 pot	KCNQ1 block	KCNK9 block	KCNK3 inh	Kir21 block
O=C(Nc1ccc(Br)cc1Cl)Nn1cnnc1	6.2*	i	i	i	i	-1.3
CC(C)(C)N1C(=O)[C@H]2[C@@H](c3ccc(Br)cc3)N3C(=O)N(c4cccc(Br)c4)C(=O)[C@@]3(Cc3ccccc3)[C@H]2C1=O	-4	i	i	-6.9*	i	-1
CCN(CC)S(=O)(=O)c1ccc(N(C)C)c(NC(=O)C2CCCC2)c1	-9	i	i	i	i	-2.2
O=C1C2C3CCC(C3NCc3ccccc3)C2C(=O)N1Cc1ccccc1 (stereo unspecified)	-23	i	6*	i	i	-1.7
CCc1cccc(NC(=O)CCCn2nc(CC)n3c(cc4occc43)c2=O)c1	-11	i	i	i	i	-5*
COC(=O)c1ccc(NC(=O)c2ccc[n+]([O-])c2)cc1	-5	i	i	i	i	0.19
O=C(NCCN1C(=O)S/C(=C/c2cccnc2)C1=O)c1ccc(S(=O)(=O)N2CCCC2)cc1	.	.	.	.	i	.
COc1ccccc1CNC(=O)c1nn(C)c2c1CS(=O)(=O)c1ccccc1-2	-10	i	i	i	i	-1.3
CCOc1ccc(N(CC(=O)NC(C(C)C)C(C)C)S(=O)(=O)c2ccc(OC)c(OC)c2)cc1	-8	i	i	i	i	-1.4
C/C(=N\NC(=O)c1cccc(Br)c1)c1ccc(Br)cc1	-10	i	i	i	i	-0.9
COc1cc(/C=C2\SC(=O)N(c3ccccc3Cl)C2=O)cc([N+](=O)[O-])c1O	-11	i	10*	i	i	1.5
O=C(OCC(=O)N1CCCC1=O)c1ccc(Cl)cc1[N+](=O)[O-]	-10	i	i	i	i	-0.42
CC(Oc1ccc2c3c(c(=O)oc2c1)CCC3)C(=O)NCc1cccnc1 (stereo unspecified)	-13	i	i	i	i	0.36
c1ccc(C(c2ccccc2)N2CCN(C(c3ccccn3)c3nnnn3C3CCCC3)CC2)cc1 (stereo unspecified)	-13	i	i	-15*	i	0.79
CCOC(=O)Cc1ccc(NC(=O)c2cccc([N+](=O)[O-])c2)cc1	2	i	i	i	i	0.03
COc1ccc([C@H]2/C=C\CN(S(=O)(=O)c3ccc4ccccc4c3)[C@@H](C)C(=O)N2Cc2ccc(F)cc2)cc1	-18	i	i	-7.8*	i	-0.01
COCCNC(=O)C(c1cccc(OC)c1)N(Cc1cccs1)C(=O)Cn1nnc2ccccc21 (stereo unspecified)	-8	i	i	i	i	-0.29
Cc1ccc(C(O)(CNCc2ccccc2)c2ccccc2)cc1 (stereo unspecified)	-7	i	i	i	i	-11*
O=C(COc1ccc(Br)cc1Br)NNC(=O)c1cccs1	-4	i	i	i	i	-0.53
CCOC(=O)/C(C)=N/NC(=O)c1cccc([N+](=O)[O-])c1	12*	i	i	i	i	-0.76
CCN(CC)S(=O)(=O)c1ccc(C(=O)/C=C/c2ccc(-c3ccc([N+](=O)[O-])cc3)o2)cc1	-14	i	i	i	-9.3*	-1.1
CCOC(=O)C1=C(C)N=C2SCCC(=O)N2C1c1cccs1 (stereo unspecified)	-1	i	i	i	i	-0.05
N#C/C(=C(/O)c1ccc(-c2cccc([N+](=O)[O-])c2)o1)c1nc2ccccc2s1	-11	i	7*	i	i	1.8
CCCCCn1c2c(c(=N)c3ccccc31)CCC2	-25	i	i	i	i	0.29
C/C(=N/NC(=O)C1CCCN1C(=O)c1ccc([N+](=O)[O-])cc1)c1ccc(Br)cc1 (stereo unspecified)	-7	i	i	i	i	-1.6
COc1ccc(CC(=O)Nc2nc(-c3cccnc3)cs2)cc1	-5	i	i	i	i	0.59
COC(=O)C(CO)Nc1ncnc2onc(-c3ccc(F)cc3)c12 (stereo unspecified)	-5	i	i	i	i	0.04
